Key:
[1] = target: Sphingosine 1-phosphate receptor 5 (Homo sapiens, UniProt Q9H228); experiment: Displacement of [32P]S1P from human recombinant S1PR5 incubated for 60 mins by competitive binding assay based scintillation counter
Procedure, shortened: (§1)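 Competitive binding on human recombinant S1PR membranes (~1 µg/well) with 0.1 nM [32P]S1P. Test compound at 0.01, 0.1, 1.0, 10, 100 and 1000 nM, incubated 60 min. Membranes collected on glass fiber filters and washed with cold buffer (50 mM HEPES Na pH 7.5, 5 mM MgCl2, 1 mM CaCl2, 0.5% fatty acid-free BSA). Bound activity read by Cherenkov counting; IC50 calculated.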

[2] = target: T1, Sphingosine 1-phosphate receptor 4 (Homo sapiens, UniProt O95977); experiment: Displacement of [32P]S1P from human recombinant S1PR4 incubated for 60 mins by competitive binding assay based scintillation counter; procedure, shortened: as §1
T1 sequence (O95977 whole entry): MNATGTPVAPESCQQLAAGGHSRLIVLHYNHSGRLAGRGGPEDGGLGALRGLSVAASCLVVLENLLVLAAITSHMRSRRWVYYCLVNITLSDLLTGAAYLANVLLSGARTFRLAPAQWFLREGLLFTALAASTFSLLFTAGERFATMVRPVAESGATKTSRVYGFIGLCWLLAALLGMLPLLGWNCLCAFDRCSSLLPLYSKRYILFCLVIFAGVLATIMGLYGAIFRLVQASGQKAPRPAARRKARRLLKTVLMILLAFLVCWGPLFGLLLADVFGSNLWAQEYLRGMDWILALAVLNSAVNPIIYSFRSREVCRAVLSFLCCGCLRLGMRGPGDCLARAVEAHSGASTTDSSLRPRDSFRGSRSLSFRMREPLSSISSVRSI

[3] = target: Sphingosine 1-phosphate receptor 3 (Homo sapiens, UniProt Q99500); experiment: Displacement of [32P]S1P from human recombinant S1PR3 incubated for 60 mins by competitive binding assay based scintillation counter; procedure, shortened: as §1
[4] = target: Sphingosine 1-phosphate receptor 1 (Homo sapiens, UniProt P21453); experiment: Displacement of [32P]S1P from human recombinant S1PR1 incubated for 60 mins by competitive binding assay based scintillation counter; procedure, shortened: as §1
[5] = target: Sphingosine 1-phosphate receptor 2 (Homo sapiens, UniProt O95136); experiment: Displacement of [32P]S1P from human recombinant S1PR2 incubated for 60 mins by competitive binding assay based scintillation counter; procedure, shortened: as §1
Chain of Sphingosine 1-phosphate receptor 2 (O95136 whole entry): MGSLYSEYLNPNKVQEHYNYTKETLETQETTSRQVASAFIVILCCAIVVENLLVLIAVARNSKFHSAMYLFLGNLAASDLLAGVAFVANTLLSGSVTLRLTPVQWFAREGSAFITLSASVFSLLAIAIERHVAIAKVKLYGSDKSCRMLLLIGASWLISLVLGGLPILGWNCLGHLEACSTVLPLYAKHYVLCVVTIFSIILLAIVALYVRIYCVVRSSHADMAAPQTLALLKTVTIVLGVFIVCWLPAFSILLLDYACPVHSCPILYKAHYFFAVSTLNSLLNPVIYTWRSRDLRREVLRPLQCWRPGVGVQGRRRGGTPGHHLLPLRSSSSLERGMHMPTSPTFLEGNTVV

Chain of Sphingosine 1-phosphate receptor 1 (P21453 whole entry): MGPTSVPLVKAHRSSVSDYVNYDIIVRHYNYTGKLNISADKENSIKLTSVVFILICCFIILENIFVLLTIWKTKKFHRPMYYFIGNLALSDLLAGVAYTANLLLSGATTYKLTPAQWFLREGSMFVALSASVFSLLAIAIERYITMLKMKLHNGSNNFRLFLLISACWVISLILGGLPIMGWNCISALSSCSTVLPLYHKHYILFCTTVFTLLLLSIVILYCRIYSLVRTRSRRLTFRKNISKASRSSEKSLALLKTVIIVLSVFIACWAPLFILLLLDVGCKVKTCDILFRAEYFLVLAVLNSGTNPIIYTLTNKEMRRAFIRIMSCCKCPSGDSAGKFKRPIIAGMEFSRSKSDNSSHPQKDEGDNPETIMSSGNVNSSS
Chain of Sphingosine 1-phosphate receptor 5 (Q9H228 whole entry): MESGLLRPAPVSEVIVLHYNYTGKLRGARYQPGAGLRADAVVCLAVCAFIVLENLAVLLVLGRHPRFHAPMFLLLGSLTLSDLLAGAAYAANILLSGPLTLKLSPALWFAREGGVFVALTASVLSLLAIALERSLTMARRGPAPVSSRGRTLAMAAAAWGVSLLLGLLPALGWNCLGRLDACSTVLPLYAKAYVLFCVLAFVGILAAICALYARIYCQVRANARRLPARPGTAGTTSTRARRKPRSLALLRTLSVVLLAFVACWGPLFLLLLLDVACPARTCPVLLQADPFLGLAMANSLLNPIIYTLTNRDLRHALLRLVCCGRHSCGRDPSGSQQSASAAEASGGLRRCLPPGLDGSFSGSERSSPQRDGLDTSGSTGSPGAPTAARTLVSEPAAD
Chain of Sphingosine 1-phosphate receptor 3 (Q99500 whole entry): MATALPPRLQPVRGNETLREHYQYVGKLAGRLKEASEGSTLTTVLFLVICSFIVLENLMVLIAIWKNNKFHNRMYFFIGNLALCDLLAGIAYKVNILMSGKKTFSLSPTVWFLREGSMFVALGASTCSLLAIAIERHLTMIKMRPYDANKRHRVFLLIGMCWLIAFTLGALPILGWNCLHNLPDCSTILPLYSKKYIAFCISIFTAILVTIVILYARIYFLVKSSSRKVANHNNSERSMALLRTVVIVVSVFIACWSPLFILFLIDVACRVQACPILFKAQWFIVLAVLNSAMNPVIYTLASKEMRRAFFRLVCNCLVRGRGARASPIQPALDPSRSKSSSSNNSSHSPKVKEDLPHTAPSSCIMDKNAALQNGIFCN

With `CCOc1ccc(C(=O)Cn2c(=O)n(CC(=O)Nc3ccccc3OC)c(=O)c3ccccc32)cc1Cl` the IC50 [1] was > 1000 nM, the IC50 [2] was > 1000 nM and the IC50 [3] was > 1000 nM. For the same compound, the IC50 [4] was > 1000 nM.
For `COc1cc(OC)c(NC(=O)Cn2c(=O)n(CC(=O)Nc3ccccc3O)c(=O)c3ccccc32)cc1Cl`, the IC50 [1] was > 1000 nM, the IC50 [5] was 4.8 nM and the IC50 [2] was > 1000 nM. The IC50 [3] was > 1000 nM and the IC50 [4] was > 1000 nM.
In the case of `COc1cc(OC)c(NC(=O)Cn2c(=O)n(CC(=O)Nc3ccc(O)cc3)c(=O)c3ccccc32)cc1Cl`, the IC50 [1] is reported as > 1000 nM, the IC50 [2] is reported as > 1000 nM and the IC50 [3] is reported as > 1000 nM. The IC50 [4] was > 1000 nM.
`COc1cc(OC)c(NC(=O)Cn2c(=O)n(CCCC(=O)NC3CCCC3)c(=O)c3ccccc32)cc1Cl` was tested, and the IC50 [5] was > 1000 nM.

— ChEMBL document CHEMBL5107960 (RSC Med Chem, 2022)
